In ChEMBL document CHEMBL3045478, “Insect antifeedant flavonoids from Gnaphalium affine D. Don” (2000):
Calls of active or inactive are those of the source. The calls are words filed in the database; no cut-off is given here.

System: Spodoptera litura
Experiment: Antifeedant activity against Spodoptera litura in compound treated cork borer from fresh sweet potato leaves by Choice Leaf-Disk Bioassay
Type: functional
Summary of the method: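 Partly eaten disks were photocopied and scanned to digital files, and each treated disk was measured against an intact disk. Antifeedant index (AFI) = % treated consumed/(% treated + % control consumed) × 100. The effective dose was taken as the midpoint between complete inhibition and no effect.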

| SMILES | ED50 | pED50 |
| --- | --- | --- |
| COc1cc2oc(-c3ccccc3)c(OC)c(=O)c2c(O)c1O | 0.25 ×10⁻⁷ mol/cm2 | 7.6 |
| COc1c(OC)c(O)c2c(=O)c(OC)c(-c3ccccc3)oc2c1OC | 0.2 ×10⁻⁷ mol/cm2 | 7.7 |
| COc1cc(O)c2c(=O)c(OC)c(-c3ccc(OC)c(OC)c3)oc2c1 | inactive |  |
| O=c1c(O)c(-c2ccc(O)c(O)c2)oc2cc(O)cc(O)c12 | inactive |  |
| COc1ccc(-c2oc3c(OC)c(OC)c(OC)c(O)c3c(=O)c2OC)cc1 [5-HYDROXYAURANETIN] | 1.1 ×10⁻⁷ mol/cm2 | 6.96 |
| COc1ccc(/C=C/C(=O)c2c(O)cc(OC)cc2OC)cc1 [FLAVOKAWAIN A] | 90 ×10⁻⁷ mol/cm2 | 5.05 |
| COc1ccc(-c2cc(=O)c3c(O)c(OC)c(OC)c(OC)c3o2)cc1 [GARDENIN B] | 1.8 ×10⁻⁷ mol/cm2 | 6.74 |
| COc1cc(O)cc(O)c1C(=O)/C=C/c1ccc(O)cc1 [HELICHRYSETIN] | 3.8 ×10⁻⁷ mol/cm2 | 6.42 |
| C=C(C)[C@H]1Cc2c(ccc3c2O[C@@H]2COc4cc(OC)c(OC)cc4[C@@H]2C3=O)O1 [ROTENONE] | 1.5 ×10⁻⁷ mol/cm2 | 6.82 |
| COc1ccc(-c2cc(=O)c3c(OC)c(OC)c(OC)c(OC)c3o2)cc1 [TANGERETIN] | 2.8 ×10⁻⁷ mol/cm2 | 6.55 |
